Screening results: PubChem BioAssay, Broad Institute
PGC1a Ac signal – raises PGC1a acetylation signal in U2OS cells. U2OS PGC1a acetylation AlphaScreen, overnight. activation, % at 15.6 µM. 350,000 compounds, 0.21% hits;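 active means every replicate reaching activation of at least 50%, whatever the mean replicate activation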;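 further: hits raise the AlphaScreen acetylation signal above neutral controls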
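Incubation: overnight compound treatment, 37 °C. System: U2OS cells transduced with flag-tagged PGC1a and GCN5 acetyltransferase. Detection: AlphaScreen lysate read. Compound: single-point compound dosing.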
* marks the source's active call; other numbers are inactive results. Not all results are given here.

SMILES	PGC1a Ac signal
O=C(c1ccc(F)cc1)N(C(=O)c1ccc(F)cc1)c1ncccn1	-43
Cc1cc(=O)[nH]c(NN)n1	-50
CCn1cc([N+](=O)[O-])c(C(=O)NCc2ccc3c(c2)OCO3)n1	-42
CC(C)(C)OC(=O)NCCc1nnc(SCc2ccc(Cl)cc2)o1	-41
COc1cccc(-c2ccc(C3[C@@H]4CN(C(=O)C5CC5)C[C@H]3N4)cc2)c1 (stereo partly drawn)	57*
O=C(CN(Cc1ccc2c(c1)OCO2)C(=O)CNS(=O)(=O)c1ccccc1)NCc1ccco1	-46
O=C(Cc1csc(N2CCOCC2)n1)N/N=C/c1cccc(O)c1	-56
O=C(CCCCCCC(=O)Nc1ccccc1)NO	-40
CC1(Cc2ccc(Cl)cc2)C(=O)Nc2ccc(-c3cccnc3)cc21 (stereo not drawn)	-46
Cc1c(C(=O)Nc2ccc3c(c2)OCCO3)sc2nc(-c3ccccc3)cn12	62*
COc1ccc(-c2cc(C(=O)N/N=C/c3cc(OC)c(OC)cc3OC)c3ccccc3n2)cc1	-45
CCc1ccc(C(=O)Nc2cccnc2Oc2ccc(Cl)cc2)cc1	-87
CCOC(=O)C1=C(C)N=C2SC(C(=O)OC)=CC(=O)N2C1c1cccc(OC)c1 (stereo not drawn)	-51
O=C(NC[C@@H]1N[C@@H](CO)[C@H]1c1ccc(C2=CCCCC2)cc1)c1ccc(F)cc1	66*
Nc1ncc([N+](=O)[O-])c(N2CCCCCC2)n1	-53
COc1cc(NS(=O)(=O)c2ccc(N)cc2)nc(OC)n1	-57
O=C(Cc1ccccn1)N[C@H]1CC[C@H](CCn2cc(-c3ccccc3)nn2)O[C@@H]1CO	76*
Cn1nnnc1Sc1ncnc2scc(-c3cc4ccccc4o3)c12	106*
CCOCCCNc1nc2c(c(=O)n(C)c(=O)n2C)n1CCCc1ccccc1	-40
CCc1nnc(NC(=O)Cc2ccc(S(=O)(=O)N3CCCCC3)cc2)s1	65*
CCN(c1ccccc1)S(=O)(=O)c1ccc(OC)c(NC(=O)Cc2ccc(F)cc2)c1	-40
O=C(NC(Nc1cc(C(F)(F)F)ccc1Cl)C(=O)c1ccccc1)c1ccccc1 (stereo not drawn)	100*
CCCN(CCC)S(=O)(=O)c1ccc(C(=O)Nc2nnc(CSC)o2)cc1	-45
Nc1nccc(-c2ccc(-n3cnc4ccccc43)cc2)n1	-44
CCOC(=O)C1=C(C)NC(=O)NC1c1ccccc1Cl (stereo not drawn)	57*
SMILES	PGC1a Ac signal
O=C(N/N=C/c1ccc([N+](=O)[O-])o1)c1ccc(O)cc1	64*
O=C(Nc1ccccc1F)N1CCCCN2[C@H](CO)[C@H](c3ccc(C#Cc4ccccc4)cc3)[C@H]2C1	72*
CC(=O)N1/C(=C/c2ccc(N(C)C)cc2)C(=O)c2ccccc21	75*
COc1ccc(C)cc1NS(=O)(=O)c1ccc(NC(=O)CN(c2cc([N+](=O)[O-])ccc2C)S(C)(=O)=O)cc1	474*
O=C(CNC(=O)C1CCCCC1)OCC(=O)c1ccc(Cl)s1	-45
O=C(N/N=C\c1ccc([N+](=O)[O-])o1)C1COc2ccccc2O1 (stereo not drawn)	117*
O=C(C/C=N/OCc1c(Cl)cccc1Cl)c1cnc(-c2ccccc2)s1	-47
COc1cc(CC(=O)OC2CCOC2=O)cc(OC)c1OC (stereo not drawn)	57*
CCOC(=O)N1CCN(C(=O)c2cc(Cl)c(Cl)cc2C(=O)O)CC1	-84
COc1ccc(-c2ccc(/C=N/NC(=O)Cc3nnc(N)s3)o2)cc1Cl	-57
CN(C)c1ccc(/C=C/c2ccc3c4ccccc4ccc3[n+]2-c2ccccc2)cc1	-44
O=C(O)c1ccc(N=Nc2c(O)[nH]c3ccccc23)cc1	-49
CC(NC(=O)Nc1cccnc1)(C(F)(F)F)C(F)(F)F	62*
CCc1ccc(C(=O)CN(C#N)c2nc(C)cc(C)n2)cc1	-49
CC1(Cc2cc(Cl)ccc2C(F)(F)F)C(=O)Nc2ccc(S(=O)(=O)NC3CCCCC3)cc21 (stereo not drawn)	86*
CC(C)(C)NC(=O)Cn1nnc(-c2ccccc2NC(=O)c2ccco2)n1	-44
Cc1ccc(C)c(S(=O)(=O)N(C(=O)c2ccncc2)c2ccc(OC(=O)c3ccncc3)cc2)c1	-44
CSCC(=O)N1CCCC(CO)(Cc2ccccc2C)C1 (stereo not drawn)	-109
C[C@H]1CN([C@@H](C)CO)C(=O)c2cccc(NC(=O)c3ccncc3)c2O[C@H]1CN(C)C(=O)Nc1ccc2c(c1)OCO2	-42
COc1cccc(-c2cc(C(=O)NCCCn3ccnc3)no2)c1	80*
CN(Cc1ccccc1)C(=O)c1ccc2c(c1)NC(=O)C(N1CCOCC1)S2 (stereo not drawn)	-49
CCOC(=O)C1CN(S(=O)(=O)c2ccccc2)c2cc(S(=O)(=O)CC)ccc2O1 (stereo not drawn)	-50
CCC(C)C(NC(=O)C1CCC(C)CC1)C(=O)NCc1cccnc1 (stereo not drawn)	55*
Oc1ccc(C2CNCCc3c2cc(O)c(O)c3Cl)cc1 (stereo not drawn)	-42
CCOC(=O)C1=CC[C@@H](c2ccc([N+](=O)[O-])cc2)N(S(=O)(=O)c2ccc(C)cc2)[C@H]1c1ccccc1	57*
SMILES	PGC1a Ac signal
COc1cccc(N(C(=O)CCl)C(C(=O)NCCc2ccccc2)c2cccs2)c1 (stereo not drawn)	-29
COc1ccccc1-c1ccc(C2[C@@H]3CN(Cc4cccc(F)c4)C[C@H]2N3)cc1 (stereo partly drawn)	72*
Cc1c(NC(=O)COC(=O)c2ccccc2O)c(=O)n(-c2ccccc2)n1C	-57
COc1cccc(CN2CCC(CO)(CC3CCCCO3)CC2)c1 (stereo not drawn)	-100
O=C(Nc1ccc(F)cc1)c1ccccc1	-52
OC(COc1ccc(CNCCc2ccc(C(F)(F)F)cc2)cc1)CN1CCCCC1 (stereo not drawn)	54*
Cc1cc(/C=C\c2ccc3cc(N(C)C)ccc3[n+]2C)c(C)n1-c1ccccc1	-68
COc1ccc(OC)c(N(CC(=O)Nc2ccccc2)S(C)(=O)=O)c1	-43
CC(C)CCCCCCCCCCCCC(=O)NCC(=O)NC1C(C)OC(Nc2ncnc3nc[nH]c23)C(O)C1O (stereo not drawn)	-71
CC(=O)n1nc2nc(C)cc(C)c2c1N	-41
CC(C)NC(=O)Nc1ccc2c(c1)C(=O)N([C@@H](C)CO)C[C@@H](C)[C@H](CN(C)C(=O)NC(C)C)OCCCC[C@@H](C)O2	-49
CC1(C)CC(=O)C2=C(C1)Nc1ccccc1N1C(=O)c3ccccc3C21 (stereo not drawn)	58*
Cc1cc(SCC(=O)NC(=O)NCc2ccco2)nc2ccccc12	85*
COc1ccc(NC(=O)N[C@@H]2C=C[C@@H](CC(=O)NCc3ccccn3)O[C@@H]2CO)cc1	-48
Cc1ccc(Cl)c(Cn2cnc3c(cnn3C(C)(C)C)c2=O)c1F	-48
C[C@H]1CN([C@@H](C)CO)S(=O)(=O)c2ccc(-c3ccccc3)cc2O[C@@H]1CN(C)Cc1cccc(F)c1	-48
COc1ccc(N=C2S/C(=C\c3ccc(N4CCOCC4)o3)C(=O)N2CCc2c[nH]c3ccccc23)cc1	-62
C[C@H](CO)N1C[C@H](C)[C@H](CN(C)S(=O)(=O)c2cn(C)cn2)OCCCC[C@H](C)Oc2ccc(NC(=O)Nc3cccc4ccccc34)cc2C1=O	-52
C[C@H]1CCCCO[C@H](CN(C)C(=O)Nc2cccc3ccccc23)[C@@H](C)CN([C@@H](C)CO)C(=O)c2cc(N(C)C)ccc2O1	65*
